# The M2OR odorant receptor database
# Experiments:
# Conditions in all cases: stereoisomer not certain
# OR13C2 (Homo sapiens) = biological target: T1, OR13C2 (Homo sapiens) (UniProt Q8NGS9)
# T1 sequence (whole entry): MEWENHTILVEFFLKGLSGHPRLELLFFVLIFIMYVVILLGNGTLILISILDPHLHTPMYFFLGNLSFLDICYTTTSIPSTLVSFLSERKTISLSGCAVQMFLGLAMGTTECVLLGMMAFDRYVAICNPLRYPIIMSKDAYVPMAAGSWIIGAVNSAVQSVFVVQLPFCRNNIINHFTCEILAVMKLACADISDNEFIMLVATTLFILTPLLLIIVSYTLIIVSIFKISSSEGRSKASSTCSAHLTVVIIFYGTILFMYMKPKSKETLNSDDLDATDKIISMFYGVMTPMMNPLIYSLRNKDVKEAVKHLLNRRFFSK
# In short: (§1)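 Each receptor–molecule pair is labelled responsive or non-responsive (inactive) according to whether the original authors judged the measured signal statistically different from baseline. The data were taken from the main text and supplementary material of published papers and checked for typos and inconsistencies. Assay methods differed by source, with transient luciferase assays in mammalian cell lines being common.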
# OR13C3 (Homo sapiens) = biological target: T2, OR13C3 (Homo sapiens) (UniProt Q8NGS6)
# T2 sequence (whole entry): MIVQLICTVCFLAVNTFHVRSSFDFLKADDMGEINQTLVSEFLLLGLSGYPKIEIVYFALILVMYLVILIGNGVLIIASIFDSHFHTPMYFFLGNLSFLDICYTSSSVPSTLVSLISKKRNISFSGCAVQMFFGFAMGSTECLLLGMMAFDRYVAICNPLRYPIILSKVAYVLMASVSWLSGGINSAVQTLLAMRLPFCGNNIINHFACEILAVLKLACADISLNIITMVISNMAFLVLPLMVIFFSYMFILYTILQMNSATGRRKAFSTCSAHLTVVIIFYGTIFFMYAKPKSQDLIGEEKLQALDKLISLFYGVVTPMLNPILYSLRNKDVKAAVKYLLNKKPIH
# In short: as §1
# OR13C4 (Homo sapiens) = biological target: T3, OR13C4 (Homo sapiens) (UniProt Q8NGS5)
# T3 sequence (whole entry): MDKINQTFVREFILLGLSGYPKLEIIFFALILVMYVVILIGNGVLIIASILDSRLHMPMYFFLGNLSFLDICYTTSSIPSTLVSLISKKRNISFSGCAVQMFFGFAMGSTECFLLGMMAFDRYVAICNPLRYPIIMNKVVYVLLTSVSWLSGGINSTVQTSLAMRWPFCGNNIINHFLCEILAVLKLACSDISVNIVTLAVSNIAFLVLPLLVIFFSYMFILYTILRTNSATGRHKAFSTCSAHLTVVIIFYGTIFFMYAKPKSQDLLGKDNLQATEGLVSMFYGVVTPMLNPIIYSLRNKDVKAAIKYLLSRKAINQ
# In short: as §1
# OR13C5 (Homo sapiens) = biological target: T4, OR13C5 (Homo sapiens) (UniProt Q8NGS8)
# T4 sequence (whole entry): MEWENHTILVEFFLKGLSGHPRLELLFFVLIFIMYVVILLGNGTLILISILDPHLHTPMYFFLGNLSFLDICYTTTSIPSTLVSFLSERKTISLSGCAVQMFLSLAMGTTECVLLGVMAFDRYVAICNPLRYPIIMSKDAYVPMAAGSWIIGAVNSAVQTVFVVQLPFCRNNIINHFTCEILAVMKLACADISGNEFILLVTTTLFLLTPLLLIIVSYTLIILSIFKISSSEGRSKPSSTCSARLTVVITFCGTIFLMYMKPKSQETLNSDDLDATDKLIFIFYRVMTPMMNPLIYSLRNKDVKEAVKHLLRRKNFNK
# In short: as §1
# OR13C8 (Homo sapiens) = biological target: T5, OR13C8 (Homo sapiens) (UniProt Q8NGS7)
# T5 sequence (whole entry): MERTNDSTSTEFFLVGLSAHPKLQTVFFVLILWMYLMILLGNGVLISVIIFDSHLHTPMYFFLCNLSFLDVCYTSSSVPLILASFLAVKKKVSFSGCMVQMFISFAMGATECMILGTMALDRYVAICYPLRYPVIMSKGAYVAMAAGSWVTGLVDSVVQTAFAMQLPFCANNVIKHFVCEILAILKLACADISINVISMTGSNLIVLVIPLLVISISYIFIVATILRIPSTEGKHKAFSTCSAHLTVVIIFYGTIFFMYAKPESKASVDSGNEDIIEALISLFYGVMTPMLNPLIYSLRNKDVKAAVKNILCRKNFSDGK
# In short: as §1
# OR13C9 (Homo sapiens) = biological target: T6, OR13C9 (Homo sapiens) (UniProt Q8NGT0)
# T6 sequence (whole entry): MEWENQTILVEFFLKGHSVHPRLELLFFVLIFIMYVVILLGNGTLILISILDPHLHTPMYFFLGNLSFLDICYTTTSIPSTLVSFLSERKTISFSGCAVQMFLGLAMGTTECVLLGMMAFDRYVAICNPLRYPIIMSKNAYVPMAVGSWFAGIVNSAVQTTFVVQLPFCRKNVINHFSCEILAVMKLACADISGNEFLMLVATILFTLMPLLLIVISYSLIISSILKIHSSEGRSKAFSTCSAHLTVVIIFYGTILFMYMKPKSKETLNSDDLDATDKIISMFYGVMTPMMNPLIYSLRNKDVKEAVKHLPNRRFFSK
# In short: as §1
# OR13D1 (Homo sapiens) = biological target: T7, OR13D1 (Homo sapiens) (UniProt Q8NGV5)
# T7 sequence (whole entry): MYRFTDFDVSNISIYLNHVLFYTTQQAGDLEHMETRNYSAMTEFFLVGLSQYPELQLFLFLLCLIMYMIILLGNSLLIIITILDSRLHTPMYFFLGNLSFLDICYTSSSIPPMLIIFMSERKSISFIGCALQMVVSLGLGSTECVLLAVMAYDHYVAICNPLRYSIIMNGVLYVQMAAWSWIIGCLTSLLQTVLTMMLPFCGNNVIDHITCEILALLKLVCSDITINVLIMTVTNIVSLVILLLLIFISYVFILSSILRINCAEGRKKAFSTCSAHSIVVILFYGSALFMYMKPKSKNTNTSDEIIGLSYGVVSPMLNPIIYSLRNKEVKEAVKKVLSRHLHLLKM
# In short: as §1
# OR13F1 (Homo sapiens) = biological target: T8, OR13F1 (Homo sapiens) (UniProt Q8NGS4)
# T8 sequence (whole entry): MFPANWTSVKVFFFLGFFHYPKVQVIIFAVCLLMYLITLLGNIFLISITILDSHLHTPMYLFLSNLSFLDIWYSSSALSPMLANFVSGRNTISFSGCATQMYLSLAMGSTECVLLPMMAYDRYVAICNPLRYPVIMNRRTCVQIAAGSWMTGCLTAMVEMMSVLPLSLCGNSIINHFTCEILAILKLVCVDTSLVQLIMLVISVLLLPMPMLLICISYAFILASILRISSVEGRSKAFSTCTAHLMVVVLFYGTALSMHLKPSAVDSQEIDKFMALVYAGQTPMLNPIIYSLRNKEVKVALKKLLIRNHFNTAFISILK
# In short: as §1
# OR13G1 (Homo sapiens) = biological target: T9, OR13G1 (Homo sapiens) (UniProt Q8NGZ3)
# T9 sequence (whole entry): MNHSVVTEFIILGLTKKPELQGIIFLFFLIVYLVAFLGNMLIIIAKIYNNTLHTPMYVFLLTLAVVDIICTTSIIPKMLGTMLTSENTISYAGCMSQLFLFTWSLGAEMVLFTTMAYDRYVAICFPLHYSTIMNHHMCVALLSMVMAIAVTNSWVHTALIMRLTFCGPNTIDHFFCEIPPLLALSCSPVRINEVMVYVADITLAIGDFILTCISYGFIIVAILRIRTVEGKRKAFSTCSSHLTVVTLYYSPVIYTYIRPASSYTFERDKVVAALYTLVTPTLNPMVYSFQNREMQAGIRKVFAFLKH
# In short: as §1
# 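Also: active if original authors judged signal statistically different from baseline.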
structure (smiles),measurement,setting,value
CC(CO)CS (centres undefined),odorant receptor agonist call,OR13C2 (Homo sapiens),inactive
same,odorant receptor agonist call,OR13C3 (Homo sapiens),inactive
same,odorant receptor agonist call,OR13C4 (Homo sapiens),inactive
same,odorant receptor agonist call,OR13C5 (Homo sapiens),active
same,odorant receptor agonist call,OR13C8 (Homo sapiens),inactive
same,odorant receptor agonist call,OR13C9 (Homo sapiens),inactive
same,odorant receptor agonist call,OR13D1 (Homo sapiens),inactive
same,odorant receptor agonist call,OR13F1 (Homo sapiens),inactive
same,odorant receptor agonist call,OR13G1 (Homo sapiens),inactive
